FLuc inhib CS: Photinus pyralis luciferase inhibition counter-screen; ATPLite firefly luciferase biochemical luminescence, 10 min; inhibition, % at 10 µM; P08659; 1.5% of 200,000 active; AID 1006;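 active = inhibition above about 50% when tested at 10 µM, limit read from the data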
Target sequence (P08659 whole entry, looked up): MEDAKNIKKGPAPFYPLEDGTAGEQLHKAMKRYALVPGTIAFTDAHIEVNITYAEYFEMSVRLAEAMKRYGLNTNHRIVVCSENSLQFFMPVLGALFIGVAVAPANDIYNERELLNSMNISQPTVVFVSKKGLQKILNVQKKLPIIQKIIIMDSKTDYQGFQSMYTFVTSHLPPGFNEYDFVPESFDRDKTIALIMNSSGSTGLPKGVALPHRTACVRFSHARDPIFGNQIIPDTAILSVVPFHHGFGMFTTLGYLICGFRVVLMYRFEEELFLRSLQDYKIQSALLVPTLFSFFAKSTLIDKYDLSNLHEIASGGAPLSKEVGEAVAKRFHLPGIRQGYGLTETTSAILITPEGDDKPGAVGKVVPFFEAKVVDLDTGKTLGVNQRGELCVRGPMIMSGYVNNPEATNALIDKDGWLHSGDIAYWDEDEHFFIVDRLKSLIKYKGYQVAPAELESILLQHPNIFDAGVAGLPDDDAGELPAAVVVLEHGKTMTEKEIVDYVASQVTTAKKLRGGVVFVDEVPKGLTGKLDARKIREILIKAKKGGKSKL
FLuc act counter: firefly luciferase counter-screen for stimulation assays; P08659; AID 1027; 200,000 tested, under 10 active; activation factor at 10 µM; ATPlite luciferase biochemical, luminescence, 10 min; 0 = ATP-free wells, 1 = DMSO control;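 active = luciferase activation factor, scaled between plate controls, of at least 2 with compound at 10 µM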
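System: luciferase plus luciferin reagent, cell-free; medium: PBS as buffer for the ATP substrate; dosing: test compounds dosed from 2 mM stocks in 100% DMSO; timing: 10 min post-reagent at room temperature; measured by: luminescence measurement of luciferase light output; evaluation: luciferase activation, seen as luminescence increase over controls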
C8 TRAIL sens: caspase-8 TRAIL sensitization; NB7+C8 cells + TRAIL, ATPlite viability luminescence; AID 624354; 1% of 360,000 active; inhibition (viability loss, TRAIL sensitization), % at 10 µM;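 active = compounds causing at least 50% loss of cell viability in the single-dose screen, relative to plate controls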
PPC-1+TRAIL kill: compounds killing PPC-1 cancer cells with TRAIL present (potentiator screen, no TRAIL-free arm). cell killing (% activity), % at 4 µM or 5 µM. AID 1443. PPC-1 cells + TRAIL, ATPLite viability luminescence. 0.41% of 220,000 active;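 active = cell killing above 50% in the first pass at 4 µM, then a duplicate retest at 5 µM averaging 50% or more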
Numbers stand for hits; n = inactive; x = no result given. In the library only some 1.5% were active in any assay of this set; here they are far more common.

SMILES	FLuc inhib CS	FLuc act counter	C8 TRAIL sens	PPC-1+TRAIL kill
CCN(Cc1ccccc1)c1ccc(/C=C(\C#N)c2ccccn2)cc1	n	n	n	n
Cc1cc(NC(=O)c2ccc(C(C)(C)C)cc2)no1	x	x	69.9	x
CCOc1ccc(-n2c(C)cc(C(=O)CCl)c2C)cc1	n	n	53	n
CC(C)c1ccc(NC(=O)Nc2nc(C(N)COCc3ccccc3)cs2)cc1 (configuration not stated)	x	x	77	x
CC1CCC(NC(=O)COC(=O)CSc2ccc(C(N)=O)cc2[N+](=O)[O-])CC1 (configuration not stated)	x	x	n	x
O=[N+]([O-])c1cc(S(=O)(=O)N2CCCCCC2)ccc1Cl	n	n	n	56
Nc1nnnn1/N=C/C(Br)=C/c1ccccc1	n	n	59	n
CN(C)c1cccc(C(=O)Nc2nc3ccccc3[nH]2)c1	x	x	83	x
CC(=O)C[C@@H](O)CC(=O)[C@@H]1OC(=O)CCCCCCCCc2ccccc21	x	x	n	x
Cc1cc(NC(=O)c2cccc(Oc3ccccc3)c2)n[nH]1	71	n	n	n
O=C(NCCNCCO)C1(C(F)(F)F)C/C(=C\CCO)CCCO1 (configuration not stated)	x	x	n	x
NC(Cc1ccc(Cl)cc1)c1csc(NC(=O)NCC2CCCCC2)n1 (configuration not stated)	x	x	86	x
O=C(Nc1cccc(Cl)c1)c1csc([C@@H]2O[C@H](CO)[C@H](O)[C@H](O)[C@H]2O)n1	x	x	n	x
Cc1cc(NC(=O)c2ccc(F)cc2)no1	x	x	n	x
CC(C)Cc1cc(C(=O)N2CCCC(CO)(Cc3ccc(F)cc3F)C2)n[nH]1 (configuration not stated)	x	x	n	x
C/C(=N\NC(=O)c1cccc(N/N=C(\C)c2ccco2)c1)c1ccco1	n	n	n	n
Cc1cc(C)c2c(=N)c3ccccc3n(CCCCCCCCn3c4ccccc4c(=N)c4c(C)cc(C)nc43)c2n1	x	x	79	x
C=CCn1c(C)cc(C2=NNC(=NC(C)(C)C)SC2)c1C	90	n	70	n
CNC[C@H](CC1CCCCC1)NC[C@H](Cc1ccccc1)NCCC12CC3CC(CC(C3)C1)C2	x	x	96	x
COc1ccc(CCC(=O)N2c3ccccc3N=C(c3ccc4c(c3)OCO4)C2C(=O)NCc2ccccc2)cc1 (configuration not stated)	x	x	n	x
Cc1ccc(C(=O)Nc2nc3ccccc3[nH]2)cc1	x	x	93	x
COc1cc(C=C2C(=O)C=CC2=O)ccc1O	x	x	n	x
COc1cc(NC(=O)c2cc(-c3ccc4c(c3)OCO4)on2)cc(OC)c1OC	x	x	n	x
O=C1c2ccc3c4c(ccc(c24)C(=O)N1c1cccc(O)c1)CC3	n	n	n	n
O=C(O)Cc1sc(-c2ccccc2)nc1-c1ccccc1	n	n	n	n
SMILES	FLuc inhib CS	FLuc act counter	C8 TRAIL sens	PPC-1+TRAIL kill
O=C(COC(=O)c1cc[n+]([O-])cc1)Nc1ccc([N+](=O)[O-])cc1C(F)(F)F	x	x	n	x
Cc1[nH]c2ccccc2c1C(=O)CN1CC(C)OC(C)C1 (configuration not stated)	x	x	x	n
CC1CCc2nc(NC(=O)Nc3ccc4c(c3)OCO4)sc2C1 (configuration not stated)	53	n	n	n
COc1ccc(NC(=O)CNc2cc(C)ccc2C)cc1S(=O)(=O)N1CCOCC1	x	x	n	x
Cc1ccc(C)c(S(=O)(=O)N2CCN(C(=O)CCNS(=O)(=O)c3ccccc3)CC2)c1	x	x	n	x
NC(Cc1ccc(C(F)(F)F)cc1)c1csc(NC(=O)Nc2ccccc2Cc2ccccc2)n1 (configuration not stated)	x	x	79	x
CCC(C(=O)N1CCOCC1)n1nc(C)c2c(C)n(-c3ccccc3)nc2c1=O (configuration not stated)	x	x	n	x
COc1ccc(-c2noc(CCC(=O)Nc3cccnc3)n2)cc1	x	x	n	x
O=C(Cc1csc(NC(=O)Nc2ccc(Cl)cc2)n1)NCc1ccccn1	x	x	54	x
CC(C)=CC(=O)O[C@@H]1Cc2cc3ccc(=O)oc3cc2OC1(C)C	x	x	n	x
CC(=O)Nc1ccc(S(=O)(=O)Oc2ccc(/C=C3\SC(N)=NC3=O)cc2)cc1	n	n	n	n
Nc1nc(N)c2cc(Sc3ccc(Cl)cc3)ccc2n1	x	x	73	x
Cc1ccc(-c2ccnc3c(Cl)c(C)nn23)cc1	x	x	n	x
CC1CN(C(=O)c2cccs2)CCN1C(=O)c1cccs1 (configuration not stated)	n	n	n	n
O=C(CCC1CCCN(C(=O)C2(c3ccccc3)CC2)C1)N1CCN(c2ccccn2)CC1 (configuration not stated)	n	n	n	x
Nc1nc(N)c2cc(Sc3ccc4ccccc4c3)ccc2n1	x	x	73	n
Clc1ccc(Cn2ncc3c(N4CCCCC4)ncnc32)cc1	n	n	n	n
N/C(=N\OC(=O)C12CC3CC(CC(C3)C1)C2)c1ccccn1	66	n	n	n
O=C(Nc1ccc(N2CCN(C(=O)c3ccccc3)CC2)cc1)c1ccc([N+](=O)[O-])o1	n	n	70.4	n
O=c1[nH]c2c(s1)C(c1ccco1)C1C3CCC(C3)C1S2 (configuration not stated)	n	n	n	n
Cc1cc(C)cc(C(=O)O/N=C(\N)c2ccc(Br)cc2)c1	n	n	90	n
Cc1cccc(CSc2ncccc2C(=O)O)c1	n	n	n	54
Cc1nc(=S)c2c([nH]1)-c1ccccc1CC21CCCCC1	x	x	80	n
Clc1ncccc1-c1nnn(-c2ccccc2)n1	70	n	n	n
Cc1ncsc1C(=O)Nc1nc2c(s1)CC(C)CC2 (configuration not stated)	58	n	n	n
SMILES	FLuc inhib CS	FLuc act counter	C8 TRAIL sens	PPC-1+TRAIL kill
Cc1ccc(C(O)Cn2nc(C)cc2C)cc1 (configuration not stated)	x	x	n	x
CCCCCCCCCCCCCCC[C@@H](O)[C@@H](N)CO	x	x	95	x
COCCNC(=O)c1c[nH]c2ccc(S(=O)(=O)N3CCc4ccccc43)cc2c1=O	n	n	71	n
CCCCCCCCCCCCCCCC[n+]1ccccc1	x	x	95	x
COc1cccc(-c2nc(-c3ccccc3)no2)c1	n	n	n	n
CN(NC(=O)c1cccc(Cl)c1)c1nc(-c2ccccc2)nnc1C(F)(F)F	n	n	53	n
C#CCN(C[C@@H]1[C@@H](OC(=O)NCc2ccccc2F)[C@@H](OC(=O)NCc2ccccc2F)Cn2c(=O)n(CCCCCC)c(=O)n21)S(=O)(=O)c1ccc(C)cc1	x	x	n	x
O=S(=O)(Nc1nc2ccccc2nc1N1CCc2ccccc2C1)c1ccc(Cl)cc1	n	n	n	n
N/C(=N\OC(=O)C12CC3CC(CC(C3)C1)C2)c1cccnc1	n	n	n	n
CCc1ccc(C2=NN(C(=O)OC)C(O)(C(F)(F)F)C2)cc1 (configuration not stated)	73	n	55	n
CCC1CCCCN1c1ccc([N+](=O)[O-])cc1/C=N/NC(=O)Cn1c2ccccc2c(=O)c2ccccc21 (configuration not stated)	n	n	74	n
O=C(Nc1nc2ccccc2[nH]1)c1cccc(F)c1	x	x	n	x
CCN(CC(=O)NC1CCCC1)S(=O)(=O)c1ccc(F)cc1	x	x	n	x
CN1N=C(/C=C/c2ccccc2)CCC1=O	n	n	n	n
COc1ccc(-c2nc3ccccn3c2Cl)cc1	x	x	72	x
CCC(C(=O)NC1CCCCC1)n1c(SCc2cccc(F)c2)nc2ccncc21 (configuration not stated)	n	n	n	n
COC(=O)c1ccc2c(c1)C(C)(C)C(/C=C/c1ccc(OC)c(OC)c1OC)=[N+]2C	n	n	67	n
CN(C)C(=O)CCc1nc(-c2ccc(C(C)(C)C)cc2)no1	52.1	n	n	n
CN(C)c1ccc(C2NC(=O)c3ccccc3N2)cc1 (configuration not stated)	x	x	65	x
O=C1CC(C(=O)O)(c2ccccc2)c2cccc(F)c21 (configuration not stated)	x	x	n	x
CNC(=O)CCc1nc(-c2ccc(C(C)(C)C)cc2)no1	58.2	n	n	n
O=C(N/N=C/c1sc(=O)n(-c2ccccc2)c1Cl)c1ccccc1	67	n	n	n
CC(C)C(OC(=O)CN1C(=O)c2ccccc2C1=O)C(=O)NC1CCCC1 (configuration not stated)	x	x	n	x

Assay outcomes (PubChem)
